Data reported in ChEMBL document CHEMBL2169835, “Flavonoid dimers as novel, potent antileishmanial agents” (J Med Chem, 2012).

Assays:
RAW264.7 = assay: Cytotoxicity against mouse RAW264.7 cells after 72 hrs by MTS assay; assay type: cell-based; conditions: RAW264.7, 72 h
Method in brief: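 RAW 264.7 murine macrophage line was plated at 1 × 10^4 cells per well in supplemented DMEM. Cells received a graded compound series for 72 h at 37 °C, 5% CO2, with a maximum of 1% DMSO. Viability was measured by MTS with PMS coupling at OD 490 nm, as percent of untreated control. The IC50 was the concentration reducing OD by half, given as mean ± SEM, N = 1–4.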

Leishmania donovani [1] = assay: Antimicrobial activity against pentamidine-resistant Leishmania donovani AG83PentR50 promastigote assessed as inhibition of parasite growth after 72 hrs by MTS assay; assay type: functional, organism-based; conditions: AG83PentR50, 72 h
Method in brief: (§1)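 Promastigotes were grown in Schneider's medium pH 6.9 with 10% heat-inactivated FBS at 27 °C, seeded at 1 × 10^5 per well, and exposed to serial concentrations for 72 h at 27 °C. Compounds were in DMSO (≤1% final) or water. MTS:PMS (20:1) was added for 4 h, then OD490 was read. Survival was % of untreated control; IC50 = concentration halving OD; N = 1−4.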

Leishmania donovani [2] = assay: Antimicrobial activity against SSG-resistant Leishmania donovani 39 promastigote assessed as inhibition of parasite growth after 72 hrs by MTS assay; assay type: functional, organism-based; conditions: Leishmania donovani, 39, 72 h; method in brief: as §1
Leishmania donovani [3] = assay: Antimicrobial activity against wild-type Leishmania donovani AG83 promastigote assessed as inhibition of parasite growth after 72 hrs by MTS assay; assay type: functional, organism-based; conditions: AG83, 72 h
Method in brief: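 Promastigotes were grown in Schneider's medium pH 6.9 with 10% heat-inactivated FBS at 27 °C, seeded at 1 × 10^5 per well, and exposed to serial concentrations for 72 h at 27 °C. Compounds were in DMSO (≤1% final) or water. MTS:PMS (20:1) was added for 4 h, then OD490 was read.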

| SMILES | IC50 (RAW264.7) | IC50 (Leishmania donovani [1]) | IC50 (Leishmania donovani [2]) | IC50 (Leishmania donovani [3]) |
| --- | --- | --- | --- | --- |
| O=c1cc(-c2ccc(OCCOCCOCCOCCOCCOc3ccc(-c4cc(=O)c5ccccc5o4)cc3)cc2)oc2ccccc12 | 8.9 µM | 10.4 µM | 7.8 µM | 5.3 µM |
| O=c1cc(-c2ccc(OCCOCCN(CCCc3ccccc3)CCOCCOc3ccc(-c4cc(=O)c5ccccc5o4)cc3)cc2)oc2ccccc12 | 85 µM | – | 18.4 µM | 8.9 µM |
| CCc1ccc2oc(-c3ccc(OCCOCCOCCOCCOCCOc4ccc(-c5cc(=O)c6cc(CC)ccc6o5)cc4)cc3)cc(=O)c2c1 | > 200 µM | 6.3 µM | 4.6 µM | 4.7 µM |
| CC(C)(C)OC(=O)N(CCOCCOc1ccc(-c2cc(=O)c3ccccc3o2)cc1)CCOCCOc1ccc(-c2cc(=O)c3ccccc3o2)cc1 | > 100 µM | 1.1 µM | 1.6 µM | 3.2 µM |
| O=c1cc(-c2ccc(OCCOCCN(CCOCCOc3ccc(-c4cc(=O)c5ccccc5o4)cc3)Cc3cccc(F)c3)cc2)oc2ccccc12 | – | – | – | > 100 µM |
| O=c1cc(-c2ccc(OCCOCCN(CCOCCOc3ccc(-c4cc(=O)c5ccccc5o4)cc3)Cc3ccnc4ccccc34)cc2)oc2ccccc12 | – | – | – | 20.4 µM |
| O=c1cc(-c2ccc(OCCOCCN(CCOCCOc3ccc(-c4cc(=O)c5ccccc5o4)cc3)Cc3ccc(C(F)(F)F)cc3)cc2)oc2ccccc12 | – | – | – | 14.1 µM |
| Cc1ccc(S(=O)(=O)N(CCOCCOc2ccc(-c3cc(=O)c4ccccc4o3)cc2)CCOCCOc2ccc(-c3cc(=O)c4ccccc4o3)cc2)cc1 | > 100 µM | – | > 100 µM | 100 µM |
| O=c1cc(-c2ccc(OCCOCCN(CCOCCOc3ccc(-c4cc(=O)c5ccccc5o4)cc3)Cc3ccc([N+](=O)[O-])cc3)cc2)oc2ccccc12 | 70.3 µM | – | > 100 µM | > 100 µM |
| Cc1ccc2c(=O)cc(-c3ccc(OCCOCCOCCOCCOCCOCCOc4ccc(-c5cc(=O)c6ccc(C)cc6o5)cc4)cc3)oc2c1 | 5.3 µM | 4.1 µM | 5.3 µM | 6.7 µM |
| O=c1cc(-c2ccc(OCCOCCOCCOCCOCCOc3ccc(-c4cc(=O)c5ccc(F)cc5o4)cc3)cc2)oc2cc(F)ccc12 | > 100 µM | 3.7 µM | 4.8 µM | 4.1 µM |
| O=c1cc(-c2ccc(OCCOCCOc3ccc(-c4cc(=O)c5ccccc5o4)cc3)cc2)oc2ccccc12 | > 100 µM | > 24 µM | > 24 µM | > 24 µM |
| O=c1cc(-c2ccc(OCCOCCNCCOCCOc3ccc(-c4cc(=O)c5ccccc5o4)cc3)cc2)oc2ccccc12 | 2.1 µM | 1.1 µM | 2.3 µM | 3.3 µM |
| O=C(O)CCC(=O)N(CCOCCOc1ccc(-c2cc(=O)c3ccccc3o2)cc1)CCOCCOc1ccc(-c2cc(=O)c3ccccc3o2)cc1 | 65 µM | 27 µM | > 100 µM | > 100 µM |
| O=c1cc(-c2ccc(OCCOCCN(CCOCCOc3ccc(-c4cc(=O)c5ccccc5o4)cc3)Cc3ccccc3)cc2)oc2ccccc12 | > 79 µM | – | 12.3 µM | 8.4 µM |
| Cc1ccc2oc(-c3ccc(OCCOCCOCCOCCOCCOCCOc4ccc(-c5cc(=O)c6cc(C)ccc6o5)cc4)cc3)cc(=O)c2c1 | > 100 µM | > 24 µM | 3.6 µM | 2.2 µM |
| O=c1cc(-c2ccc(OCCOCCN(CCOCCOc3ccc(-c4cc(=O)c5ccccc5o4)cc3)Cc3ccccc3F)cc2)oc2ccccc12 | – | – | – | > 100 µM |
| CS(=O)(=O)N(CCOCCOc1ccc(-c2cc(=O)c3ccccc3o2)cc1)CCOCCOc1ccc(-c2cc(=O)c3ccccc3o2)cc1 | 96 µM | – | 0.9 µM | 0.75 µM |
| COC(=O)c1ccc(CN(CCOCCOc2ccc(-c3cc(=O)c4ccccc4o3)cc2)CCOCCOc2ccc(-c3cc(=O)c4ccccc4o3)cc2)cc1 | 45.7 µM | – | > 100 µM | > 100 µM |
| Cc1ccc2oc(-c3ccc(OCCOCCOCCOCCOCCOc4ccc(-c5cc(=O)c6cc(C)ccc6o5)cc4)cc3)cc(=O)c2c1 | > 100 µM | > 24 µM | 4.3 µM | > 24 µM |
| O=c1c(O)c(-c2ccc(OCCOCCOCCOCCOc3ccc(-c4oc5ccccc5c(=O)c4O)cc3)cc2)oc2ccccc12 | – | – | > 24 µM | > 24 µM |
| Cc1c(-c2ccc(OCCOCCOCCOCCOCCOc3ccc(-c4oc5ccccc5c(=O)c4C)cc3)cc2)oc2ccccc2c1=O | 3.1 µM | 4.6 µM | 4.2 µM | 4.8 µM |
| O=c1cc(-c2ccc(OCCOCCN(CCOCCOc3ccc(-c4cc(=O)c5ccccc5o4)cc3)Cc3ccc(F)cc3)cc2)oc2ccccc12 | – | – | – | > 100 µM |

| SMILES | IC50 (RAW264.7) | IC50 (Leishmania donovani [1]) | IC50 (Leishmania donovani [2]) | IC50 (Leishmania donovani [3]) |
| --- | --- | --- | --- | --- |
| Cc1ccc2c(=O)cc(-c3ccc(OCCOCCOCCOCCOc4ccc(-c5cc(=O)c6ccc(C)cc6o5)cc4)cc3)oc2c1 | 88.6 µM | > 24 µM | > 24 µM | > 24 µM |
| O=c1cc(-c2ccc(OCCOCCOCCOCCOCCOCCOc3ccc(-c4cc(=O)c5c(O)cc(O)cc5o4)cc3)cc2)oc2cc(O)cc(O)c12 | – | 11.8 µM | 1.4 µM | > 24 µM |
| Cc1c(-c2ccc(OCCOCCOCCOCCOc3ccc(-c4oc5ccccc5c(=O)c4C)cc3)cc2)oc2ccccc2c1=O | 8.1 µM | > 20 µM | > 19 µM | 6.9 µM |
| O=c1cc(-c2ccc(OCCOCCOCCOCCOCCOCCOc3ccc(-c4cc(=O)c5ccccc5o4)cc3)cc2)oc2ccccc12 | 7.1 µM | 4.9 µM | 4.3 µM | 4.8 µM |
| O=c1cc(-c2ccc(OCCOCCN(CCOCCOc3ccc(-c4cc(=O)c5ccccc5o4)cc3)Cc3cc(F)c(F)c(F)c3)cc2)oc2ccccc12 | – | – | – | 33.3 µM |
| Cc1c(-c2ccc(OCCOCCOCCOCCOCCOCCOc3ccc(-c4oc5ccccc5c(=O)c4C)cc3)cc2)oc2ccccc2c1=O | 2.3 µM | 2.5 µM | 2.8 µM | 1.9 µM |
| O=c1cc(-c2ccc(OCCOCCOCCOCCOc3ccc(-c4cc(=O)c5ccccc5o4)cc3)cc2)oc2ccccc12 | > 100 µM | > 24 µM | > 24 µM | > 24 µM |
| O=c1cc(-c2ccc(OCCOCCN(CCO)CCOCCOc3ccc(-c4cc(=O)c5ccccc5o4)cc3)cc2)oc2ccccc12 | 6.4 µM | – | 7.2 µM | 3.2 µM |
| Cc1ccc2oc(-c3ccc(OCCOCCOCCOCCOc4ccc(-c5cc(=O)c6cc(C)ccc6o5)cc4)cc3)cc(=O)c2c1 | > 100 µM | > 24 µM | > 24 µM | > 24 µM |
| O=c1cc(-c2ccc(OCCOCCOCCOCCOCCOCCOc3ccc(-c4cc(=O)c5ccc(F)cc5o4)cc3)cc2)oc2cc(F)ccc12 | 7.8 µM | 4.6 µM | 4.2 µM | 4.2 µM |
| CCN(CCOCCOc1ccc(-c2cc(=O)c3ccccc3o2)cc1)CCOCCOc1ccc(-c2cc(=O)c3ccccc3o2)cc1 | 8.3 µM | – | 5.5 µM | 3.2 µM |
| CCc1ccc2oc(-c3ccc(OCCOCCOCCOCCOCCOCCOc4ccc(-c5cc(=O)c6cc(CC)ccc6o5)cc4)cc3)cc(=O)c2c1 | 5.5 µM | 3.3 µM | 2.5 µM | 3.1 µM |
| O=c1cc(-c2ccc(OCCOCCOCCOCCOCCOCCOCCOCCOc3ccc(-c4cc(=O)c5ccccc5o4)cc3)cc2)oc2ccccc12 | 4.4 µM | 6 µM | 4.6 µM | 5 µM |
| O=c1cc(-c2ccc(OCCOCCOCCOCCOc3ccc(-c4cc(=O)c5c(O)cc(O)cc5o4)cc3)cc2)oc2cc(O)cc(O)c12 | > 200 µM | 3.1 µM | 1.9 µM | 2.2 µM |
| O=c1cc(-c2ccc(OCCOCCOCCOCCOc3ccc(-c4cc(=O)c5ccc(F)cc5o4)cc3)cc2)oc2cc(F)ccc12 | > 200 µM | 2.3 µM | 2.4 µM | 2.6 µM |
| O=c1cc(-c2ccc(OCCOCCOCCOCCOCCOCCOCCOc3ccc(-c4cc(=O)c5ccccc5o4)cc3)cc2)oc2ccccc12 | 4.8 µM | 7.3 µM | 10.3 µM | 6.2 µM |
| O=c1cc(-c2ccc(OCCOCCOCCOc3ccc(-c4cc(=O)c5c(O)cc(O)cc5o4)cc3)cc2)oc2cc(O)cc(O)c12 | > 200 µM | 6.7 µM | 2.7 µM | 5.6 µM |
| O=c1cc(-c2ccc(OCCOCCOCCOc3ccc(-c4cc(=O)c5ccccc5o4)cc3)cc2)oc2ccccc12 | > 95 µM | > 24 µM | > 24 µM | > 24 µM |
| O=c1cc(-c2ccc(OCCOCCOCCOCCOCCOCCOCCOCCOCCOCCOCCOCCOCCOc3ccc(-c4cc(=O)c5ccccc5o4)cc3)cc2)oc2ccccc12 | 8.4 µM | 7.9 µM | 8.2 µM | 9.2 µM |
| CCc1ccc2oc(-c3ccc(OCCOCCOCCOCCOc4ccc(-c5cc(=O)c6cc(CC)ccc6o5)cc4)cc3)cc(=O)c2c1 | > 100 µM | > 24 µM | > 24 µM | > 24 µM |
| CCOC(=O)CCN(CCOCCOc1ccc(-c2cc(=O)c3ccccc3o2)cc1)CCOCCOc1ccc(-c2cc(=O)c3ccccc3o2)cc1 | 16 µM | – | 6.6 µM | 3.8 µM |
| O=c1cc(-c2ccc(OCCOCCOCCOCCOc3ccc(-c4cc(=O)c5c(O)cccc5o4)cc3)cc2)oc2cccc(O)c12 | – | – | > 24 µM | > 24 µM |
